Assay results: ChEMBL document CHEMBL4382210, “Identification of novel benzothiopyranone compounds against Mycobacterium tuberculosis through scaffold morphing from benzothiazinones” (Eur J Med Chem, 2018)
In brackets after ≈: the same amount, converted by molar mass.

Tests used:
[1] = tested on: Vero; test: Cytotoxicity against African green monkey Vero cells assessed as reduction in cell viability after 48 hrs by MTT assay; assay type: cell-based; settings: Chlorocebus sabaeus
Method in brief: (§1)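 Vero or HepG2 cells in RPMI1640 with 10% FBS at 37 °C, 5% CO2, seeded at 4×10^5 cells/mL. Threefold dilutions at 64–0.26 µg/mL final for 48 h. Cells then washed with HBSS, MTT added for 4 h, absorbance read at 492 nm. IC50 taken relative to untreated control.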

[2] = tested on: Mycobacterium tuberculosis; test: Antimicrobial activity against Mycobacterium tuberculosis H37Rv after 7 days by MABA; assay type: functional; settings: 168 h
Method in brief: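 Strain H37Rv or clinical isolates grown to late log phase in 7H9-ADC-TG, washed, resuspended in PBS, filtered (8 µm) and frozen. On day 7 Tween 80 and alamar blue added, read 16–24 h later (ex 530/em 590). MIC = lowest concentration giving ≥90% fluorescence reduction versus bacterium-only controls.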

[3] = Inhibition of Mycobacterium tuberculosis DprE1 expressed in Escherichia coli BL21(DE3) by fluorescence based assay
Method in brief: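 Buffer: 50 mM Hepes pH 7.5, 100 mM NaCl, 1.5% DMSO, 100 µM Tween-20, 2 µM FAD, 50 µM resazurin. DprE1 (1 µM) with 1 mM FPR at 30 °C across inhibitor concentrations. Resorufin formation followed by fluorescence (ex 530/em 595 nm).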

[4] = Metabolic stability in CD-1 mouse liver microsomes assessed as parent compound remaining at 1 uM measured after 30 mins in presence of NADPH by LC-MS/MS analysis; assay type: ADME, Microsome; settings: read-out: Stability
Method in brief: (§2)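 Male CD-1 mouse or pooled human liver microsomes (1 mg/mL protein), compound at 1 µM, 37 °C. Reaction started with 1 mM NADPH and quenched with cold ACN/MeOH containing internal standard. Parent remaining measured by LC-MS/MS; the 30-min value is normalised to time zero.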

[5] = Metabolic stability in human liver microsomes assessed as parent compound remaining at 1 uM measured after 30 mins in presence of NADPH by LC-MS/MS analysis; assay type: ADME, Microsome; settings: read-out: Stability; method in brief: as §2
[6] = Half life in CD-1 mouse hepatocytes assessed per million cells at 1 uM incubated up to 120 mins by LC-MS/MS analysis; assay type: ADME, cell-based, Hepatocyte
Method in brief: (§3)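 Pooled male CD-1 mouse or pooled human hepatocytes at 1 million cells/mL final, compound at 1 µM. Incubated at 37 °C in a CO2 incubator with shaking (~100 rpm). Samples taken at 0, 15, 30, 60, 90 and 120 min and quenched with cold ACN/MeOH containing internal standard. Parent compound remaining measured by LC-MS/MS.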

[7] = Intrinsic clearance in CD-1 mouse hepatocytes assessed per million cells at 1 uM incubated up to 120 mins by LC-MS/MS analysis; assay type: ADME, cell-based, Hepatocyte; settings: read-out: CLH; method in brief: as §3
[8] = tested on: HepG2; test: Cytotoxicity against human HepG2 cells assessed as reduction in cell viability after 48 hrs by MTT assay; assay type: cell-based; settings: HepG2, 48 h; method in brief: as §1
[9] = Half life in human hepatocytes assessed per million cells at 1 uM incubated up to 120 mins by LC-MS/MS analysis; assay type: ADME, cell-based, Hepatocyte; method in brief: as §3
[10] = Selectivity index, ratio of IC50 for human HepG2 cells to MIC=>90 for Mycobacterium tuberculosis H37Rv; assay type: toxicity; settings: read-out: Selectivity Index
[11] = Intrinsic clearance in human hepatocytes assessed per million cells at 1 uM incubated up to 120 mins by LC-MS/MS analysis; assay type: ADME, cell-based, Hepatocyte; settings: read-out: CLH; method in brief: as §3

SMILES	IC50 [1] [µg/mL]	MIC90 [2] [µg/mL]	also measured
CN(Cc1ccc2c(c1)OCCO2)c1cc(=O)c2cc(C(F)(F)F)cc([N+](=O)[O-])c2o1	29.4 (≈ 67.4 µM)	< 0.016	
O=c1nc(N2CCN(Cc3ccccc3)CC2)oc2c([N+](=O)[O-])cc(C(F)(F)F)cc12	33.5 (≈ 77.1 µM)	3.93 (≈ 9.05 µM)	
COc1ccc(CNc2nc(=O)c3cc(C(F)(F)F)cc([N+](=O)[O-])c3o2)cc1OC	29.2 (≈ 68.7 µM)	0.226 (≈ 0.531 µM)	
O=C1CN(c2nc(=O)c3cc(C(F)(F)F)cc([N+](=O)[O-])c3o2)CCN1CC1CCCCC1	25.4 (≈ 55.9 µM)	6.28 (≈ 13.8 µM)	
O=c1cc(NCc2cccc(F)c2)sc2c([N+](=O)[O-])cc(C(F)(F)F)cc12	> 64	0.118 (≈ 0.296 µM)	
O=c1nc(NCc2cccc(F)c2)oc2c([N+](=O)[O-])cc(C(F)(F)F)cc12	> 64	> 32	
O=c1cc(NC2CCCCC2)sc2c([N+](=O)[O-])cc(C(F)(F)F)cc12	> 64	1.53 (≈ 4.1 µM)	
C[C@H]1COC2(CCN(c3nc(=O)c4cc(C(F)(F)F)cc([N+](=O)[O-])c4s3)CC2)O1 [BTZ-043]	> 64	< 0.016	IC50 [3]: 1030 nM
CN(Cc1ccccc1)c1cc(=O)c2cc(C(F)(F)F)cc([N+](=O)[O-])c2s1	> 64	< 0.016	remaining at 0.5 h, 1 µM [4]: 13%; remaining at 0.5 h, 1 µM [5]: 11.6%
O=c1cc(N2CCN(c3nccs3)CC2)sc2c([N+](=O)[O-])cc(C(F)(F)F)cc12	> 64	0.054 (≈ 0.122 µM)	
CC1CN(c2cc(=O)c3cc(C(F)(F)F)cc([N+](=O)[O-])c3s2)CCN1CC1CCCCC1 (stereo not given)	> 64	< 0.016	remaining at 0.5 h, 1 µM [4]: 59.9%; remaining at 0.5 h, 1 µM [5]: 62.7%
O=c1nc(N2CCN(CC3CCCCC3)CC2)sc2c([N+](=O)[O-])cc(C(F)(F)F)cc12 [MACOZINONE]	> 64	< 0.016	remaining at 0.5 h, 1 µM [4]: 63.9%; half-life at 1 µM [6]: 2.75 h; IC50 [3]: 200 nM; hepatocyte CLint at 1 µM [7]: 4.2 µL/min/1e6 cells; IC50 [8]: 19 µg/mL (≈ 41.6 µM); half-life at 1 µM [9]: 0.797 h; selectivity ratio [10]: > 1190; hepatocyte CLint at 1 µM [11]: 14.5 µL/min/1e6 cells; remaining at 0.5 h, 1 µM [5]: 58.7%
CO[C@H]1/C=C/O[C@@]2(C)Oc3c(C)c(O)c4c(O)c(c(/C=N/N5CCN(C)CC5)c(O)c4c3C2=O)NC(=O)/C(C)=C\C=C\[C@H](C)[C@H](O)[C@@H](C)[C@@H](O)[C@@H](C)[C@H](OC(C)=O)[C@@H]1C [RIFAMPIN]		0.096 (≈ 0.117 µM)	
O=c1cc(NCc2ccc(F)cc2)sc2c([N+](=O)[O-])cc(C(F)(F)F)cc12	> 64	0.206 (≈ 0.517 µM)	
O=c1cc(NCc2ccc3c(c2)OCCO3)sc2c([N+](=O)[O-])cc(C(F)(F)F)cc12	> 64	0.03 (≈ 0.0684 µM)	
O=c1cc(Nc2ccccc2)sc2c([N+](=O)[O-])cc(C(F)(F)F)cc12	> 64	> 32	
CC1COC2(CCN(c3cc(=O)c4cc(C(F)(F)F)cc([N+](=O)[O-])c4s3)CC2)O1 (stereo not given)	> 64	0.03 (≈ 0.0697 µM)	remaining at 0.5 h, 1 µM [4]: 47.4%; IC50 [3]: 630 nM; remaining at 0.5 h, 1 µM [5]: 82.8%
COc1ccc(CNc2cc(=O)c3cc(C(F)(F)F)cc([N+](=O)[O-])c3s2)cc1OC	> 64	0.902 (≈ 2.05 µM)	
CN(Cc1ccc2c(c1)OCCO2)c1cc(=O)c2cc(C(F)(F)F)cc([N+](=O)[O-])c2s1	> 64	< 0.016	remaining at 0.5 h, 1 µM [4]: 6.46%; remaining at 0.5 h, 1 µM [5]: 44.9%
CC1COC2(CCN(c3nc(=O)c4cc(C(F)(F)F)cc([N+](=O)[O-])c4o3)CC2)O1 (stereo not given)	9.21 (≈ 22.2 µM)	< 0.016	
O=c1nc(N2CCN(c3nccs3)CC2)oc2c([N+](=O)[O-])cc(C(F)(F)F)cc12		4 (≈ 9.36 µM)	

SMILES	IC50 [1] [µg/mL]	MIC90 [2] [µg/mL]	also measured
CN(Cc1ccccc1)c1nc(=O)c2cc(C(F)(F)F)cc([N+](=O)[O-])c2o1	3.84 (≈ 10.1 µM)	0.031 (≈ 0.0817 µM)	
O=c1nc(NCC2CCCCC2)oc2c([N+](=O)[O-])cc(C(F)(F)F)cc12	29.7 (≈ 80.1 µM)	0.05 (≈ 0.135 µM)	
O=c1nc(Nc2ccccc2)oc2c([N+](=O)[O-])cc(C(F)(F)F)cc12	37.9 (≈ 108 µM)	30.6 (≈ 87.3 µM)	
COc1ccc(CN(C)c2nc(=O)c3cc(C(F)(F)F)cc([N+](=O)[O-])c3o2)cc1OC	9.46 (≈ 21.5 µM)	0.057 (≈ 0.13 µM)	
CC1CN(c2cc(=O)c3cc(C(F)(F)F)cc([N+](=O)[O-])c3s2)CCN1Cc1ccccc1 (stereo not given)	> 64	< 0.016	remaining at 0.5 h, 1 µM [4]: 54.5%; remaining at 0.5 h, 1 µM [5]: 76.7%
O=C1CN(c2cc(=O)c3cc(C(F)(F)F)cc([N+](=O)[O-])c3o2)CCN1CC1CCCCC1	9.73 (≈ 21.5 µM)	0.091 (≈ 0.201 µM)	
CC1CN(c2nc(=O)c3cc(C(F)(F)F)cc([N+](=O)[O-])c3o2)CCN1Cc1ccccc1 (stereo not given)	15.6 (≈ 34.8 µM)	< 0.016	
O=C1CN(c2cc(=O)c3cc(C(F)(F)F)cc([N+](=O)[O-])c3s2)CCN1CC1CCCCC1	> 64	< 0.016	remaining at 0.5 h, 1 µM [4]: 7.38%; remaining at 0.5 h, 1 µM [5]: 86.6%
COc1ccc(CN(C)c2cc(=O)c3cc(C(F)(F)F)cc([N+](=O)[O-])c3s2)cc1OC	> 64	< 0.016	
CN(Cc1ccc2c(c1)OCCO2)c1nc(=O)c2cc(C(F)(F)F)cc([N+](=O)[O-])c2o1	9.27 (≈ 21.2 µM)	< 0.016	
CC1COC2(CCN(c3cc(=O)c4cc(C(F)(F)F)cc([N+](=O)[O-])c4o3)CC2)O1 (stereo not given)	18.9 (≈ 45.5 µM)	< 0.016	
O=c1cc(NCc2ccccc2)sc2c([N+](=O)[O-])cc(C(F)(F)F)cc12	> 64	> 32	
O=c1cc(NCC2CCCCC2)sc2c([N+](=O)[O-])cc(C(F)(F)F)cc12	> 64	0.402 (≈ 1.04 µM)	
O=c1nc(NCc2ccccc2)oc2c([N+](=O)[O-])cc(C(F)(F)F)cc12	25.4 (≈ 69.4 µM)	30.5 (≈ 83.6 µM)	
O=c1nc(NCc2ccc3c(c2)OCCO3)oc2c([N+](=O)[O-])cc(C(F)(F)F)cc12	25.3 (≈ 59.7 µM)	0.03 (≈ 0.0709 µM)	
O=c1nc(NCc2ccc(F)cc2)oc2c([N+](=O)[O-])cc(C(F)(F)F)cc12	> 64	7.22 (≈ 18.8 µM)	
O=c1nc(N2CCN(CC3CCCCC3)CC2)oc2c([N+](=O)[O-])cc(C(F)(F)F)cc12	52.1 (≈ 118 µM)	0.159 (≈ 0.361 µM)	
O=c1nc(NC2CCCCC2)oc2c([N+](=O)[O-])cc(C(F)(F)F)cc12	5.39 (≈ 15.1 µM)	0.118 (≈ 0.33 µM)	
O=c1cc(N2CCN(Cc3ccccc3)CC2)sc2c([N+](=O)[O-])cc(C(F)(F)F)cc12	> 64	0.03 (≈ 0.0667 µM)	remaining at 0.5 h, 1 µM [4]: 60.5%; IC50 [3]: 1330 nM; IC50 [8]: > 64 µg/mL; selectivity ratio [10]: > 2130; remaining at 0.5 h, 1 µM [5]: 87.6%
O=c1cc(N2CCN(CC3CCCCC3)CC2)oc2c([N+](=O)[O-])cc(C(F)(F)F)cc12	10.6 (≈ 24.1 µM)	0.116 (≈ 0.264 µM)	
CC1CN(c2nc(=O)c3cc(C(F)(F)F)cc([N+](=O)[O-])c3o2)CCN1CC1CCCCC1 (stereo not given)	10.9 (≈ 23.9 µM)	< 0.016	
